Tests used:
[1] = species on record: Oryctolagus cuniculus; experiment: In vitro contraction of rabbit aorta strips.; type: functional, organism-based
How it was run: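 Rabbit aortic strips first contracted with 110 mM KCl to check viability and set maximal force. After washout and full relaxation, strips were equilibrated in 10 mM KCl, then given cumulative concentrations of test compound. EC50 is the concentration giving 50% of the prior 110 mM KCl maximal force.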

[2] = species on record: Oryctolagus cuniculus; experiment: In vitro inhibition of potassium-induced contractions in rabbit aorta strips.; type: functional, organism-based
How it was run: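 Rabbit aortic strips contracted with 110 mM KCl (equimolar replacement of NaCl), then exposed to cumulative concentrations of test compound.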

EC50 [1] [µM] | IC50 [2] [µM] | EC50 ([1]; Oryctolagus cuniculus, Aorta) [µM] | IC50 ([2]; Oryctolagus cuniculus, Aorta) [µM] | SMILES
0.59 | > 30 | – | – | CSC1=NC2/C(=C(/O)OCCCCCSc3ccccc32)C(C)=N1 (stereo in doubt; 15b-B)
> 30 | 0.1 | – | – | CSC1=NC2/C(=C(/O)OCCCCCSc3ccccc32)C(C)=N1 (stereo in doubt; 15b-A)
– | – | 0.046 | 17.1 | CO/C(O)=C1\C(C)=NC(C)=C([N+](=O)[O-])[C@H]1c1ccccc1C(F)(F)F
– | – | > 30 | 2.27 | COC(=O)C1=C(C)N=C(SC)N[C@@H]1c1ccccc1SC
0.82 | 3.9 | – | – | CSC1=NC2/C(=C(/O)OCCCCCSc3ccccc32)C(C)=N1 (stereo in doubt; 15b)
– | – | > 30 | > 30 | CSC1=NC(c2cccc([N+](=O)[O-])c2)C2=C(O)OCC2=N1 (stereo not given)
– | – | > 30 | 20.6 | COC(=O)C1=C(C)N=C(SC)NC1c1ccccc1SC (stereo not given)
– | – | > 30 | 0.036 | CSC1=NC2/C(=C(/O)OCCCCCSc3c2cccc3[N+](=O)[O-])C(C)=N1 (stereo not given)
– | – | 3.55 | > 30 | COC(=O)C1=C(C)N=C(SC)N[C@H]1c1ccccc1SC
– | – | > 30 | > 30 | CSC1=NC(c2cc([N+](=O)[O-])ccc2SC)C2=C(O)OCC2=N1 (stereo not given)
– | – | > 30 | – | COC(=O)C1=C(C)N=C(SC)NC1c1cccc([N+](=O)[O-])c1SC (stereo not given)
– | – | 2.9 | 26 | CSC1=NC2/C(=C(/O)OCCCCCSc3ccc([N+](=O)[O-])cc32)C(C)=N1 (stereo not given)
– | – | > 30 | > 30 | CSC1=NC(c2ccccc2SC)C2=C(O)OCC2=N1 (stereo not given)
– | – | > 30 | 2.5 | COC(=O)C1=C(C)N=C(SC)NC1c1cccc([N+](=O)[O-])c1 (stereo not given)
– | – | > 30 | 20 | COC(=O)C1=C(C)N=C(SC)NC1c1cc([N+](=O)[O-])ccc1SC (stereo not given)
– | – | > 30 | > 30 | CSC1=NC(c2cccc([N+](=O)[O-])c2SC)C2=C(O)OCC2=N1 (stereo not given)
– | – | 17.3 | > 30 | CCCCSc1ccccc1C1N=C(SC)NC2=C1C(=O)OC2 (stereo not given)

SMILES | EC50 [1] [µM] | IC50 [2] [µM] | EC50 ([1]; Oryctolagus cuniculus, Aorta) [µM] | IC50 ([2]; Oryctolagus cuniculus, Aorta) [µM]
COC(=O)C1=C(C)NC(C)=C(C(=O)OC)C1c1ccccc1[N+](=O)[O-] [NIFEDIPINE] | – | – | > 30 | 0.019
